Among the data in ChEMBL document CHEMBL3085664, “Structure-activity relationship of imidazopyridinium analogues as antagonists of neuropeptide s receptor” (J Med Chem, 2013) are IC50 and Stability values, retold here.

Structures are written as SMILES.

Series [1] deals with T1, Neuropeptide S receptor (Homo sapiens, UniProt Q6W5P4).
T1 sequence (Q6W5P4 whole entry): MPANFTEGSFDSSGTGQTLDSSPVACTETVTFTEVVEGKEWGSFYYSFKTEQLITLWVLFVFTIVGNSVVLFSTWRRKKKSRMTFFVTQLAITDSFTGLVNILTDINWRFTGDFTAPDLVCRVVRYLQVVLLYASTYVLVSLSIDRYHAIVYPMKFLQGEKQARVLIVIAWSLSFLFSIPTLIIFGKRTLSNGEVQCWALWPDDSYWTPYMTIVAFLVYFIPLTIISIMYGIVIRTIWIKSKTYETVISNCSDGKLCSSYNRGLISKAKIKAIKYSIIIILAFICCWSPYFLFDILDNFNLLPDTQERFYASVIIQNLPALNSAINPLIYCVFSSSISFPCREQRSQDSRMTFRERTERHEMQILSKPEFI
Put plainly: Antagonist activity at neuropeptide S receptor (unknown origin) expressed in CHO cells assessed as inhibition of NPS-induced ERK activation after 20 mins by HTRF assay. It is filed as cell-based.

Series [2] deals with T1, Neuropeptide S receptor. Put plainly: Antagonist activity at neuropeptide S receptor (unknown origin) expressed in CHO cells assessed as inhibition of NPS-induced calcium mobilization after 10 mins by fluorescence assay. The following applies: read-out: IC50. It is filed as functional, cell-based. A digest of the protocol: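 CHO-NPSR cells, 2000/well in 1536-well plates, incubated overnight, then loaded with no-wash calcium dye for 1 h at 37°C. Compound in DMSO was added for 10 min. Baseline fluorescence was recorded 6 s at 1 Hz, then EC80 NPS in stimulation buffer was added and recording continued 4 min at 1 Hz on a kinetic reader. IC50 is the mean with SD of two independent experiments in duplicate.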
On the technique in general: Calcium assays in cells follow changes in intracellular calcium, usually with a dye or a luminescent sensor.

For series [3], the target named is T1, Neuropeptide S receptor. Put plainly: Antagonist activity at neuropeptide S receptor (unknown origin) expressed in CHO cells assessed as cAMP level after 30 mins by […] assay. It is filed as functional, cell-based. The note with it: read-out: IC50. A digest of the protocol:
(§1)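 CHO cells stably expressing NPSR, 1800 cells/well in 1536-well format, seeded overnight at 37°C in medium without Geneticin. Stimulation buffer (PBS, 0.1% BSA, 0.05% Tween-20, 500µM Ro 20-1724, EC80 NPS) was added for 30 min at 37°C. cAMP was read by HTRF (d2-cAMP/cryptate anti-cAMP in lysis buffer, 30 min). IC50 is the mean with SD of two independent experiments, each run in duplicate.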

Series [4] can be described thus: Chemical stability of the compound in phosphate-buffered saline after 48 hrs. The following applies: buffer. It is filed as physicochemical. The method in brief:
(§2)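 Compound was held in Hank's balanced buffer solution or PBS for 48 hours and checked for decomposition to other species.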

Series [5] is described as follows: Chemical stability of the compound in HBBS buffer after 48 hrs. It is filed as physicochemical. The method in brief:
as §2

For series [6], the target named is T1, Neuropeptide S receptor. Nature of the series: Displacement of [125I]Tyr10-NPS from neuropeptide S receptor (unknown origin). A digest of the protocol:
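Whole CHO cells stably expressing human NPSR at 90–95% confluency in 24-well plates. Cells were incubated with 0.15 nM [125I]Y10-NPS plus increasing compound or unlabeled NPS in DMEM/0.1% BSA, 20°C, 1.5 hr. Nonspecific binding was defined with 1 µM unlabeled human NPS. Cells were washed, lysed in 1 N NaOH and counted by liquid scintillation. IC50 from one experiment in duplicate.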
(Displacement assays read how much labelled ligand stays bound in the presence of the test substance.)

The target in series [7] is T1, Neuropeptide S receptor. Nature of the series: Antagonist activity at neuropeptide S receptor (unknown origin) assessed as cAMP level by cell based assay. It is filed as functional. A digest of the protocol: as §1
For orientation: cAMP levels reflect the balance of adenylyl cyclase and phosphodiesterase activity.

Series [8] deals with T1, Neuropeptide S receptor. Nature of the series: Antagonist activity at neuropeptide S receptor (unknown origin) assessed as intracellular calcium level by cell based assay. The format is functional. A digest of the protocol:
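CHO cells stably expressing NPSR were seeded at 2000 cells/well and incubated overnight at 37 °C, 5% CO2. They were loaded with no-wash calcium dye for 1 h, then preincubated with compound in DMSO for 10 min. Stimulation used NPS at EC80 in PBS/0.1% BSA/0.05% Tween-20 with 500 µM Ro 20-1724. Kinetic fluorescence was read at 1 Hz: 6 s baseline, then 4 min. IC50 is the mean ± SD of two independent experiments, each in duplicate.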

In the case of `Cc1c(P(=S)(c2ccccc2)c2ccccc2)[n+]2ccccc2n1C.[I-]`, the IC50 – broadly, the point on the concentration scale where inhibition reaches its midpoint – at Neuropeptide S receptor [1] was determined as 30 nM; on Neuropeptide S receptor [2] it was 51 nM; at Neuropeptide S receptor [3], 1700 nM; at Neuropeptide S receptor [6] it was 84 nM; on Neuropeptide S receptor [7] it was 1700 nM; at Neuropeptide S receptor [8] it was 51 nM. Also, the Stability result in series [4] and in series [5] was “Stable” throughout.
